Measurements from ChEMBL document CHEMBL1800057, “Discovery of dual inducible/neuronal nitric oxide synthase (iNOS/nNOS) inhibitor development candidate 4-((2-cyclobutyl-1H-imidazo[4,5-b]pyrazin-1-yl)methyl)-7,8-difluoroquinolin-2(1H)-one (KD7332) part 2: identification of a novel, potent, and selective series of benzimidazole-quinolinone …” (J Med Chem, 2010).
pEC50: −log10 of the molar value.

Columns and labels:
[1] = Plasma clearance in rhesus monkey at 3 mg/kg, iv and 10 mg/kg, po; format: ADME, organism-based, Macaca mulatta
Summary of the method: (§1)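 Rhesus pharmacokinetics: 3 mg/kg iv and 10 mg/kg po, HCl salt. Clp, t1/2, Vdss, Cmax, AUC, oral t1/2 and %F reported.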

[2] = Half life in rhesus monkey at 3 mg/kg, iv and 10 mg/kg, po; format: ADME, organism-based, Macaca mulatta; settings: in vivo; summary of the method: as §1
[3] = Volume of distribution at steady state in rhesus monkey at 3 mg/kg, iv and 10 mg/kg, po; format: ADME, organism-based, Macaca mulatta; settings: in vivo, read-out: Vdss; summary of the method: as §1
[4] = Cmax in rhesus monkey at 3 mg/kg, iv and 10 mg/kg, po; format: ADME, organism-based, Macaca mulatta; settings: in vivo; summary of the method: as §1
[5] = AUC in rhesus monkey at 3 mg/kg, iv and 10 mg/kg, po; format: ADME, organism-based, Macaca mulatta; settings: plasma; summary of the method: as §1
[6] = Half life in rhesus monkey at 10 mg/kg, po; format: ADME, organism-based, Macaca mulatta; set-up: dose 10 mg/kg, route oral; settings: in vivo
[7] = Bioavailability in rhesus monkey at 3 mg/kg, iv and 10 mg/kg, po; format: ADME, organism-based, Macaca mulatta; settings: in vivo; summary of the method: as §1
[8] = Cmax in mouse at 3 mg/kg, iv and 10 mg/kg, po; format: ADME, organism-based; settings: in vivo
[9] = AUC in mouse at 3 mg/kg, iv and 10 mg/kg, po; format: ADME, organism-based; settings: plasma
[10] = Half life in mouse at 10 mg/kg, po; format: ADME, organism-based; set-up: dose 10 mg/kg, route oral; settings: in vivo
[11] = biological target: Nitric oxide synthase, inducible (Homo sapiens, UniProt P35228); test: Inhibition of human iNOS expressed in HEK293 cells assessed as inhibition of nitric oxide production after 18 hrs using 2,3-diaminonaphthalene by fluorescence assay; format: cell-based
Nitric oxide synthase, inducible (Homo sapiens, UniProt P35228), sequence (P35228 whole entry): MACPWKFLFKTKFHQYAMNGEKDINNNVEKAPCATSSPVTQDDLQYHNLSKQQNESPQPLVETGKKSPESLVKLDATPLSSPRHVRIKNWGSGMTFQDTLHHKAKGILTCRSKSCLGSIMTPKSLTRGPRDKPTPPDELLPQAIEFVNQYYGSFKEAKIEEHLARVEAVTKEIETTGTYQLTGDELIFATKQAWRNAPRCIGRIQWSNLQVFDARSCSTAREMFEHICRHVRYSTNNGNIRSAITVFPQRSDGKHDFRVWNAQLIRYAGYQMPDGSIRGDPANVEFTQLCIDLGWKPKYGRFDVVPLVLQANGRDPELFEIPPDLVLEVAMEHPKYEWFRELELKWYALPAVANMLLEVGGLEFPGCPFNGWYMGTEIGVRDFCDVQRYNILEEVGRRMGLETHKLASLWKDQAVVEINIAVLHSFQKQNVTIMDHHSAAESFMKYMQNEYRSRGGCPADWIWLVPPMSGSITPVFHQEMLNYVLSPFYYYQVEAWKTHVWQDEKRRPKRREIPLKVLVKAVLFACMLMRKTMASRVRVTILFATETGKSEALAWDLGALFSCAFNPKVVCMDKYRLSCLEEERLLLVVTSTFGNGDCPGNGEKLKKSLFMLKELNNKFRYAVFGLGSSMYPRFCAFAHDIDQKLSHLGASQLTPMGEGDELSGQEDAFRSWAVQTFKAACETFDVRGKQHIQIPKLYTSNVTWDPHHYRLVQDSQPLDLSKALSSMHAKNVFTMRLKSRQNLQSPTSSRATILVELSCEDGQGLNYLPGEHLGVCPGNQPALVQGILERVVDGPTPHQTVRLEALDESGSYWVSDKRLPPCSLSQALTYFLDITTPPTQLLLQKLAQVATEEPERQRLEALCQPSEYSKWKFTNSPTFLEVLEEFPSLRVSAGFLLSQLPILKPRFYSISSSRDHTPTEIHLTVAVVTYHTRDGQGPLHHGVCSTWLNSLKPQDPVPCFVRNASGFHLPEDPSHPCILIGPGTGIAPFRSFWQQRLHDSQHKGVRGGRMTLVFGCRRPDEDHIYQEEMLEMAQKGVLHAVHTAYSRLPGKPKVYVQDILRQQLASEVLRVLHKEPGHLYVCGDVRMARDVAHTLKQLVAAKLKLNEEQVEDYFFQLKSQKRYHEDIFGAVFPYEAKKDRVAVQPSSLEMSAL
Summary of the method: (§2)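 HEK293 cells grown to ~70% confluence in DMEM/10% FBS with pen/strep, transiently transfected with 10 μg human or murine iNOS plasmid plus Fugene 6 for 4 h at 37 °C, 10% CO2. Cells replated at 5e5 cells/mL and dosed with compound at once; 1400W (100 μM final) as positive control. After 18 h, DAN (10 μg/mL final) in HCl (0.1 N final) added for 20 min at room temperature. Fluorescence read after NaOH (0.12 N final).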

Nitric oxide synthase 1 = Nitric oxide synthase 1 (Homo sapiens, UniProt P29475); test: Inhibition of human nNOS expressed in HEK293 cells assessed as inhibition ionomycin induced nitric oxide production incubated for 24 hrs measured after 18 hrs of ionomycin challenge using 2,3-diaminonaphthalene by fluorescence assay; format: cell-based
Nitric oxide synthase 1, sequence (P29475 whole entry): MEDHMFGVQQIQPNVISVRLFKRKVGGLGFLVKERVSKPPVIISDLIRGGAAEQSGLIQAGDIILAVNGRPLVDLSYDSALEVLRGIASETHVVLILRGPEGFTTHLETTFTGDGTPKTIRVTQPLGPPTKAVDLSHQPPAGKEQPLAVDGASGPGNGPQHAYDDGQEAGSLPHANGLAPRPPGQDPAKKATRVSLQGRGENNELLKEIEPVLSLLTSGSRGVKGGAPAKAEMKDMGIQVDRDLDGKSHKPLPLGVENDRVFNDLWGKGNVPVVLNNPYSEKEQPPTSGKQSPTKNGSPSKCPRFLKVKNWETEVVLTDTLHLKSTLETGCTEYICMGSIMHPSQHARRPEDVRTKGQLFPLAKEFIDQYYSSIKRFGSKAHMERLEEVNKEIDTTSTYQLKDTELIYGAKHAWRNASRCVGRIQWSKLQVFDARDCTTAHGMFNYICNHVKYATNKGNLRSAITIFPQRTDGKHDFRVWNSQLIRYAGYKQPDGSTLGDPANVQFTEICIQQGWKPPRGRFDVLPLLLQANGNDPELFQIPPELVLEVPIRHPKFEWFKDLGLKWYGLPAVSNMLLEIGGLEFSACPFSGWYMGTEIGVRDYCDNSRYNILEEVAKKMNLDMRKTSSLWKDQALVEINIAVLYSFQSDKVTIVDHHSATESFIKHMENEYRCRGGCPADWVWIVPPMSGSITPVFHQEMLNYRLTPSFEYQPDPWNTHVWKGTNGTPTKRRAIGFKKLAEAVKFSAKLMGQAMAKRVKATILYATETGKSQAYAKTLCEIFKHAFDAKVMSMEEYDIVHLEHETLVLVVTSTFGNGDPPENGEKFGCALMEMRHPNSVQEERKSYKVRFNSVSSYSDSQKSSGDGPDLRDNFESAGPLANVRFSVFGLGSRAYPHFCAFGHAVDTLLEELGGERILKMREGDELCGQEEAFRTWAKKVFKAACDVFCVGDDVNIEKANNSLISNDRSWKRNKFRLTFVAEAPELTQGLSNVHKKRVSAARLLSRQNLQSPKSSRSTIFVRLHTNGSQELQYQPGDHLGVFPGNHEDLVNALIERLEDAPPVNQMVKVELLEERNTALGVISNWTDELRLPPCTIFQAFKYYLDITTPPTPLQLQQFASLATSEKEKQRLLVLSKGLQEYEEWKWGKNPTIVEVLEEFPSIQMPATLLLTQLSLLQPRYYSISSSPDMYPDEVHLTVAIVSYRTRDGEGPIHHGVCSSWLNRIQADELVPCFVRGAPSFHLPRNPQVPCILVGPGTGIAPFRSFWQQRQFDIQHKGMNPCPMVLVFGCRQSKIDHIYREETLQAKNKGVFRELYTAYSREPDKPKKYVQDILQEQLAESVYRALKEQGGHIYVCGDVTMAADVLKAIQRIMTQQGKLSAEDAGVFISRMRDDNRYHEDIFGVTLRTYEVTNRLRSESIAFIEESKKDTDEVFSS
Summary of the method: (§3)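 HEK293 cells transfected for 4 h at 37 °C with human nNOS (10 μg) or human eNOS (15 μg) plasmid (Fugene 6, 3:1). Cells replated at 5e5 cells/mL and dosed with compound at once; SEITU (100 μM final) as positive control. After 24 h, cells activated with A23187 (83 nM final) for eNOS or ionomycin (30 μM final) for nNOS. NO read 18 h later as nitrite-DAN fluorescence.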

Nitric oxide synthase 3 = biological target: T1, Nitric oxide synthase 3 (Homo sapiens, UniProt P29474); test: Inhibition of human eNOS expressed in HEK293 cells assessed as inhibition A23187 induced nitric oxide production incubated for 24 hrs measured after 18 hrs of […] challenge using 2,3-diaminonaphthalene by fluorescence assay; format: cell-based; summary of the method: as §3
T1 sequence (P29474 whole entry): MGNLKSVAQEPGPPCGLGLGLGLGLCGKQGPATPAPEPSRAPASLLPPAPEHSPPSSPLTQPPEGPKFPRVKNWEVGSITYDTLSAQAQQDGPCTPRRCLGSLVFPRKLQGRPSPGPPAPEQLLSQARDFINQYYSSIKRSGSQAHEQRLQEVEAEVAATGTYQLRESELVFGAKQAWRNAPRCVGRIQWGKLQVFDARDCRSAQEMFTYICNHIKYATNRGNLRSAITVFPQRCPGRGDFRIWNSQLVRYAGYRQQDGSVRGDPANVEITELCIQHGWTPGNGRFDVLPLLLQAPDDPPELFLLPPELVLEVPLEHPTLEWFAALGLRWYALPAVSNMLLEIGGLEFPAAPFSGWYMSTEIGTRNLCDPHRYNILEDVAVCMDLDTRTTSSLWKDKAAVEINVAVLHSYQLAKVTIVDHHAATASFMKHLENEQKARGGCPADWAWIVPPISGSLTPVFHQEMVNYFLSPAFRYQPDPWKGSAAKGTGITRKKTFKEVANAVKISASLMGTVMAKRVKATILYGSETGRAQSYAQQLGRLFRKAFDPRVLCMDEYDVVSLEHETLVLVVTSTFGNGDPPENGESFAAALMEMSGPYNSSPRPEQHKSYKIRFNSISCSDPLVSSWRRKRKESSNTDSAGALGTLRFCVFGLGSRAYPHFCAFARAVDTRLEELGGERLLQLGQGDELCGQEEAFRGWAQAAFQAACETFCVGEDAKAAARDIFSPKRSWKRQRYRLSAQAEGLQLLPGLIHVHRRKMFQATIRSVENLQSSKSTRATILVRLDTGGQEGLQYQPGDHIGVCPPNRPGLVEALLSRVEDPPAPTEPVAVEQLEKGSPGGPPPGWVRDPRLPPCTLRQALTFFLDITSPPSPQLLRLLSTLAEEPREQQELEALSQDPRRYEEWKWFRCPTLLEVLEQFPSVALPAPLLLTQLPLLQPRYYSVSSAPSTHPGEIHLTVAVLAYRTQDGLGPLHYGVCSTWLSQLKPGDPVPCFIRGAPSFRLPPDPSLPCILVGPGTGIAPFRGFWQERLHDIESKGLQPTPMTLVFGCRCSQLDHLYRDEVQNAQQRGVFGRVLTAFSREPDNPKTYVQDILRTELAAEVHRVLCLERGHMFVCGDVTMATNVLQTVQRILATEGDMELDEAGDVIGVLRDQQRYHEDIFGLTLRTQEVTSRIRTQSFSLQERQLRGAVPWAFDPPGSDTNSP

Liver = test: Half life in mouse liver microsomes assessed as formation of oxidation product and glucuronide conjugate; format: ADME, Microsome
Summary of the method: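 Mouse liver microsomes run under combined phase I oxidation and phase II glucuronide conjugation; half-life reported in minutes.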

Homo sapiens [12] = species on record: Homo sapiens; test: Ratio of IC50 for human eNOS to EC50 for human iNOS
Homo sapiens [13] = species on record: Homo sapiens; test: Ratio of IC50 for human nNOS to EC50 for human iNOS
[14] = biological target: T2, Nitric oxide synthase 3 (Homo sapiens) (UniProt P29474); test: Inhibition of human eNOS expressed in HEK293 cells assessed as inhibition A23187 induced nitric oxide production at 100 uM incubated for 24 hrs measured after 18 hrs of […] challenge using 2,3-diaminonaphthalene by fluorescence assay; format: cell-based
T2 sequence (whole entry): T1 sequence (P29474 whole entry)

[15] = biological target: T3, Nitric oxide synthase, inducible (Mus musculus, UniProt P29477); test: Inhibition of mouse iNOS expressed in HEK293 cells assessed as inhibition of nitric oxide production after 18 hrs using 2,3-diaminonaphthalene by fluorescence assay; format: cell-based; summary of the method: as §2
T3 sequence (P29477 whole entry): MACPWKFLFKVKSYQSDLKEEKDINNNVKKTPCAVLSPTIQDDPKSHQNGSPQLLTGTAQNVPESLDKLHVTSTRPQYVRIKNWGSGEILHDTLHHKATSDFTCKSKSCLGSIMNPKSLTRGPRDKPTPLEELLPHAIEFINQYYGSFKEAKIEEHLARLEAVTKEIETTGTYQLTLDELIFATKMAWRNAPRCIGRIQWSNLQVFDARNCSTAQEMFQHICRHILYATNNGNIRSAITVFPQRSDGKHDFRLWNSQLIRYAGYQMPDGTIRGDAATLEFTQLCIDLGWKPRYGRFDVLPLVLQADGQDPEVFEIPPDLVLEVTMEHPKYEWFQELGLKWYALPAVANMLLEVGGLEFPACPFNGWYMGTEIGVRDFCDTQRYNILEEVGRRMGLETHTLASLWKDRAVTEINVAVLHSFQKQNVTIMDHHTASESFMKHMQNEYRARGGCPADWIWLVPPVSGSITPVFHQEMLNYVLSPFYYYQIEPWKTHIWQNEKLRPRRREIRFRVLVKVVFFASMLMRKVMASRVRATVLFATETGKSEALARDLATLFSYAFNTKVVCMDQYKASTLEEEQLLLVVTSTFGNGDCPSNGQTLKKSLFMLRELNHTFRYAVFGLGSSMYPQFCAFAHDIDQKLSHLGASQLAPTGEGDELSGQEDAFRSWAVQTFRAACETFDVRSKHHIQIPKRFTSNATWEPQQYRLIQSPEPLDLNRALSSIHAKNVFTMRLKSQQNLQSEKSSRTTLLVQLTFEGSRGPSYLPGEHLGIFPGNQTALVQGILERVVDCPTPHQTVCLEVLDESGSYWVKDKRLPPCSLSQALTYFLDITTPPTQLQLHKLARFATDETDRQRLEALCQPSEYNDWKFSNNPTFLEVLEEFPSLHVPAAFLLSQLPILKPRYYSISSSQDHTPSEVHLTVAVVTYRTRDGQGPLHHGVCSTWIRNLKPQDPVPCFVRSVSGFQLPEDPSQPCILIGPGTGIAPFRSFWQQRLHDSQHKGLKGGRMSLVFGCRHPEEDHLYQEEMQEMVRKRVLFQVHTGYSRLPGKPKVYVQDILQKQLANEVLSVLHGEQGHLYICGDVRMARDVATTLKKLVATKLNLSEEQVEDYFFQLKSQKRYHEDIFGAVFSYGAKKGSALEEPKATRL

Mus musculus [16] = test: Inhibition of LPS-induced iNOS activation in BALB/c mouse assessed as plasma nitrate levels at 30 mg/kg administered via oral gavage before LPS challenge measured after 6 to 8 hrs using 2,3-diaminonaphthalene by fluorescence assay relative to control; format: functional
Summary of the method: (§4)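 Male BALB/c mice dosed by oral gavage (90% PEG/5% Tween 80/5% PVP + 0.5% w/v CMC) immediately before LPS (10 mg/kg ip in 0.9% NaCl). Mice killed at 6 h. EDTA plasma analysed for nitrate and drug levels; nitrite measured by DAN fluorescence.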

[17] = Plasma clearance in mouse at 3 mg/kg, iv and 10 mg/kg, po; format: ADME, organism-based
[18] = Volume of distribution at steady state in mouse at 3 mg/kg, iv and 10 mg/kg, po; format: ADME, organism-based; settings: in vivo, read-out: Vdss
[19] = Oral bioavailability in mouse at 10 mg/kg; format: ADME, organism-based; settings: in vivo
Mus musculus [20] = test: Inhibition of LPS-induced iNOS activation in BALB/c mouse assessed as plasma nitrate levels administered via oral gavage before LPS challenge measured after 6 to 8 hrs using 2,3-diaminonaphthalene by fluorescence assay; format: functional; summary of the method: as §4
[21] = Half life in mouse at 3 mg/kg, iv and 10 mg/kg, po; settings: in vivo

Row | SMILES | Cmax [8] [ng/mL] | AUC [9] [ng·h/mL] | half-life [10] [h] | pEC50 [11] | pEC50 (Nitric oxide synthase 1) | pEC50 (Nitric oxide synthase 3) | t1/2 (Liver) [h] | Ratio EC50 (Homo sapiens [12]) | Ratio EC50 (Homo sapiens [13]) | pEC50 [15] | also measured
1 | Cl.O=c1cc(Cn2c(C3CC(F)(F)C3)nc3nccnc32)c2cccc(F)c2[nH]1 | – | – | – | – | – | – | – | – | – | – | clearance [1]: 8.6 mL/min/kg; half-life [2]: 6.6 h; Vd [3]: 1.8 L/kg; Cmax [4]: 3400 ng/mL; AUC [5]: 21000 ng·h/mL; half-life [6]: 6.1 h; bioavailability [7]: 100%
2 | CN(C)c1ccnc2c1nc(C1CCC1)n2Cc1cc(=O)[nH]c2c(F)c(F)ccc12 | 400 | 700 | 1.4 | 6.77 | 6.00 | < 4.00 | 0.13 | > 590 | 5.9 | 5.74 | inhibition [14]: < 50%; inhibition in vivo at 30 mg/kg (Mus musculus [16]): 30%
3 | CC(C)c1nc2ccccc2n1Cc1cc(=O)[nH]c2c(F)c(F)ccc12 | 14000 | 19300 | 2.6 | 6.10 | 6.19 | 4.95 | > 2 | 14 | 0.8 | 5.36 | clearance [17]: 5.9 mL/min/kg; Vd [18]: 0.7 L/kg; bioavailability [19]: 58%; ED50 (Mus musculus [20]): 6 mg/kg; half-life [21]: 2.1 h
